According to ChEMBL document CHEMBL5247671, “Design and Synthesis of Pyrazole-Based Macrocyclic Kinase Inhibitors Targeting BMPR2” (ACS Med Chem Lett, 2023):

Experiments:
[1] = target: T1, Serine/threonine-protein kinase 4 (Homo sapiens) (UniProt Q13043); test: Inhibition of recombinant STK4 (unknown origin) at 10 uM by DSF assay relative to staurosporine
T1 sequence (whole entry): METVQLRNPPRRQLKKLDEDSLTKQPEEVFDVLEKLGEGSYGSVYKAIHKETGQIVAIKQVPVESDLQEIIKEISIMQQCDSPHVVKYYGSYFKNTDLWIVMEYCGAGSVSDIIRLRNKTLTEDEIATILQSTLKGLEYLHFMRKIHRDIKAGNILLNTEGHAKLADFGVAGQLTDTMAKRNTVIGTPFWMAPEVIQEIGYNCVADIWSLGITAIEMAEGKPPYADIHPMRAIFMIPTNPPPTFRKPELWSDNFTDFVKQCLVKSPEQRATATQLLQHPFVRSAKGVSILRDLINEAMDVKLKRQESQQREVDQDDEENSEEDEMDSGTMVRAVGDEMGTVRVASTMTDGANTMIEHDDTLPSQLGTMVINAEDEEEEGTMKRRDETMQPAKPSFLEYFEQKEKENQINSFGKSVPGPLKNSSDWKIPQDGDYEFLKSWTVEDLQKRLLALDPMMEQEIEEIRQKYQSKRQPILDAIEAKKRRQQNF
How it was run: (§1)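 Differential scanning fluorimetry on an in-house panel of 90 recombinant kinases. Stabilization is read as the shift in melting temperature (ΔTm) relative to ligand-free protein. Staurosporine served as the positive control, and binding was also compared against its ΔTm.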

[2] = target: T1, Serine/threonine-protein kinase 4 (Homo sapiens); test: Binding affinity to recombinant STK4 (unknown origin) assessed as change in melting temperature at 10 uM by DSF assay; how it was run: as §1
[3] = target: Glycogen synthase kinase-3 beta (Homo sapiens, UniProt P49841); test: Binding affinity to recombinant GSK3B (unknown origin) assessed as change in melting temperature at 10 uM by DSF assay; how it was run: as §1
Glycogen synthase kinase-3 beta, sequence (P49841 whole entry, looked up): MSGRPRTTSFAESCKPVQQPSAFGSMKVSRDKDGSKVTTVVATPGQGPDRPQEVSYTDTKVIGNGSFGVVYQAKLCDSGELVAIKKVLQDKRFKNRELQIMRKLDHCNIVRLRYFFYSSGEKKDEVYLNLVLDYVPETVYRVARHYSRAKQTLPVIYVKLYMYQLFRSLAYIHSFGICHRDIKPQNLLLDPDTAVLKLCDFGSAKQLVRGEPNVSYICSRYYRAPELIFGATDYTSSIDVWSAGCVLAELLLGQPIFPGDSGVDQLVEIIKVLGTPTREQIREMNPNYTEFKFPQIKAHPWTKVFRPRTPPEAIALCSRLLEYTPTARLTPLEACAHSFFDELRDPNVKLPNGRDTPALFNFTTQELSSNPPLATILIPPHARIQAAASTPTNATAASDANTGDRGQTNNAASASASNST

[4] = target: Serine/threonine-protein kinase 24 (Homo sapiens) (UniProt Q9Y6E0); test: Inhibition of recombinant MST3 (unknown origin) at 10 uM by DSF assay relative to staurosporine; how it was run: as §1
Serine/threonine-protein kinase 24 (Homo sapiens), sequence (Q9Y6E0 whole entry, looked up): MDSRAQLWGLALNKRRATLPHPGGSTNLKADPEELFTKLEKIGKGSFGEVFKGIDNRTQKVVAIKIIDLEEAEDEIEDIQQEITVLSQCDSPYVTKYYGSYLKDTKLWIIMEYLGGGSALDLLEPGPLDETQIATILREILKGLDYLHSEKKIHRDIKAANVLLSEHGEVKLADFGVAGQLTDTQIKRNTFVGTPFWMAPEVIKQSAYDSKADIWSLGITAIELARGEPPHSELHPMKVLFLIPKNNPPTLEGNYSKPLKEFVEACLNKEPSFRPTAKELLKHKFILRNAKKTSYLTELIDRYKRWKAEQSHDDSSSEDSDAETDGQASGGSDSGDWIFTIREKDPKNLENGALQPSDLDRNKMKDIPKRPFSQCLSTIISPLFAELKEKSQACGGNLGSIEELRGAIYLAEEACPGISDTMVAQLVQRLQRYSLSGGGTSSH

[5] = target: T2, Mitogen-activated protein kinase 15 (Homo sapiens) (UniProt Q8TD08); test: Binding affinity to recombinant MAPK15 (unknown origin) assessed as change in melting temperature at 10 uM by DSF assay; how it was run: as §1
T2 sequence (whole entry): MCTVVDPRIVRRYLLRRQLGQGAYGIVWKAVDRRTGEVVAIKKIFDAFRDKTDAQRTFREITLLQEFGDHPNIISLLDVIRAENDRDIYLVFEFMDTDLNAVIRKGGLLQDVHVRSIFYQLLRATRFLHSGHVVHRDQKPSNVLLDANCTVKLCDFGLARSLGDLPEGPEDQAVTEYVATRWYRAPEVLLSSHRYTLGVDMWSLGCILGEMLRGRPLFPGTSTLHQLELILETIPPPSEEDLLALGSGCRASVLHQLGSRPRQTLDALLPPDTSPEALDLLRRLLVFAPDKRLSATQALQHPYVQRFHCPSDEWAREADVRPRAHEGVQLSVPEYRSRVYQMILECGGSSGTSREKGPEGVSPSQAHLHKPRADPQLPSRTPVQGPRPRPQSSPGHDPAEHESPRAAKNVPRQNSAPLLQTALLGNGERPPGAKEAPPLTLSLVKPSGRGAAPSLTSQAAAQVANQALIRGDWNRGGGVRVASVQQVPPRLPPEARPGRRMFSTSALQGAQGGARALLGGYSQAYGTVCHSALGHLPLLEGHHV

[6] = target: T3, Bone morphogenetic protein receptor type-2 (Homo sapiens, UniProt Q13873); test: Inhibition of BMPR2 (unknown origin) assessed as dissociation constant by ITC assay
T3 sequence (Q13873 whole entry): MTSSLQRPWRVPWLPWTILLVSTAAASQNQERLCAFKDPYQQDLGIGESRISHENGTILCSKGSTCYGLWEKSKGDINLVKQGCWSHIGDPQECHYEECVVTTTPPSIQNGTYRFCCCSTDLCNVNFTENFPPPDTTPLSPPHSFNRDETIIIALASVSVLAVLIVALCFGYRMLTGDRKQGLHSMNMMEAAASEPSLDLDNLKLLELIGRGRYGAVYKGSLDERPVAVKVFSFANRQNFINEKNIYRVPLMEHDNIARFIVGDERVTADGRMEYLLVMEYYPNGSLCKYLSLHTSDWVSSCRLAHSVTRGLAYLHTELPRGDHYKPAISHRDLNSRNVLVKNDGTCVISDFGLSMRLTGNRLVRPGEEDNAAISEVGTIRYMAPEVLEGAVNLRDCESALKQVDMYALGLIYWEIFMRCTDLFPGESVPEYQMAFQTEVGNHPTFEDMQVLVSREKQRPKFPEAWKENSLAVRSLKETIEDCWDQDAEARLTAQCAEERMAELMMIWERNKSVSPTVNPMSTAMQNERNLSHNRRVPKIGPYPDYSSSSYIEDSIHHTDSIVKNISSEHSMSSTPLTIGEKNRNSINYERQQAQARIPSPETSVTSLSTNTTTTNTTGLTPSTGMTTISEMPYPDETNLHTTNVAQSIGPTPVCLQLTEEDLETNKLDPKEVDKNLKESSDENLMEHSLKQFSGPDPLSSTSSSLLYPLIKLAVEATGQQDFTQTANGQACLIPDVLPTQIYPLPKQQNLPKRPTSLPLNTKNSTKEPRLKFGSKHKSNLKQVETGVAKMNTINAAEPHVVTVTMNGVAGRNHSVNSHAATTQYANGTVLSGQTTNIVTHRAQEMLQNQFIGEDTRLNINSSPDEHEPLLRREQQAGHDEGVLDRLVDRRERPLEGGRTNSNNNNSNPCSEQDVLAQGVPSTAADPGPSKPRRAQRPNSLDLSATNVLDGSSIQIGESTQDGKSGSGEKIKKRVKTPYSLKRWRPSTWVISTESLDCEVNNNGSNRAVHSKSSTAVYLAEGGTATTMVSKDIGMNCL
How it was run: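 Binding measured by isothermal titration calorimetry against the recombinant BMPR2 kinase domain. Thermodynamic binding parameters, including the dissociation constant, were derived from the titration data.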

[7] = target: Vascular endothelial growth factor receptor 1 (Homo sapiens) (UniProt P17948); test: Binding affinity to recombinant FLT1 (unknown origin) assessed as change in melting temperature at 10 uM by DSF assay; how it was run: as §1
Vascular endothelial growth factor receptor 1 (Homo sapiens), sequence (P17948 whole entry): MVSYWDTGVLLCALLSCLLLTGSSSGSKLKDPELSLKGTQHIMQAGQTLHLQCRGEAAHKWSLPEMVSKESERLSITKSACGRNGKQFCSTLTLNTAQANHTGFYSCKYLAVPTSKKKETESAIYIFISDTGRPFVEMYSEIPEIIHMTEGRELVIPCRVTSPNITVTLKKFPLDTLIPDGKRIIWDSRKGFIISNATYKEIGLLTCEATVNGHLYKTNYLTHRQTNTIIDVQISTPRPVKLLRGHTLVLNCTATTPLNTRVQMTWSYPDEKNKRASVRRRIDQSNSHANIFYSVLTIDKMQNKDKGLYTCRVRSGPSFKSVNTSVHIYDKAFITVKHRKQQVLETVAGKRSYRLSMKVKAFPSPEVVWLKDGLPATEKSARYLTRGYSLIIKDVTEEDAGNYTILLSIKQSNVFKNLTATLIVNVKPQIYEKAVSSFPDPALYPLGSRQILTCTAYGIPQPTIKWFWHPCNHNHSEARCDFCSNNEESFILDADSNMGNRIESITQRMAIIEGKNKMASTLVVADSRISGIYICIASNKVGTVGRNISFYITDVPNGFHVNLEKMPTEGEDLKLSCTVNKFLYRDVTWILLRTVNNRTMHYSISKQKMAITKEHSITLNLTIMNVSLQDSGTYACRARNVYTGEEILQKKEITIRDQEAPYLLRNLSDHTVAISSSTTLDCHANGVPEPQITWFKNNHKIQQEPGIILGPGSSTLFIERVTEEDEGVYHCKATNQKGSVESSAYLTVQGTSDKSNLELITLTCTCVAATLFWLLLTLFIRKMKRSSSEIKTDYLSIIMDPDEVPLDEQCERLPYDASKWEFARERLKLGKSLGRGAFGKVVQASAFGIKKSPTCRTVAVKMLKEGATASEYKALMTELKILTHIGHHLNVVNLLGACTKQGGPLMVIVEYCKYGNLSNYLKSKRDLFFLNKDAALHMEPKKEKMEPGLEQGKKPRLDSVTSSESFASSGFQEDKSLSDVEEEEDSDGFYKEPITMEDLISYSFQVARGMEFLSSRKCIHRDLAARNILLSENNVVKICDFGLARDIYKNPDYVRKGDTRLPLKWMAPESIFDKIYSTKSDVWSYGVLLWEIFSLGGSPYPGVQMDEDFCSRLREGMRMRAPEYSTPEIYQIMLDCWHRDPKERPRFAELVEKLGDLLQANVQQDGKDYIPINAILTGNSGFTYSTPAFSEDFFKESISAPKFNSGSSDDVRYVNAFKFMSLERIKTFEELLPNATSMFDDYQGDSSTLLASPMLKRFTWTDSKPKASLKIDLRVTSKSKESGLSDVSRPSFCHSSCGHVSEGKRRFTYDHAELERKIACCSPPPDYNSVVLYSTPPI

[8] = target: Glycogen synthase kinase-3 alpha (Homo sapiens, UniProt P49840); test: Inhibition of GSK3A (unknown origin) assessed as residual activity at 1 uM by Kinomescan assay relative to staurosporine
Glycogen synthase kinase-3 alpha, sequence (P49840 2-483 limits assumed): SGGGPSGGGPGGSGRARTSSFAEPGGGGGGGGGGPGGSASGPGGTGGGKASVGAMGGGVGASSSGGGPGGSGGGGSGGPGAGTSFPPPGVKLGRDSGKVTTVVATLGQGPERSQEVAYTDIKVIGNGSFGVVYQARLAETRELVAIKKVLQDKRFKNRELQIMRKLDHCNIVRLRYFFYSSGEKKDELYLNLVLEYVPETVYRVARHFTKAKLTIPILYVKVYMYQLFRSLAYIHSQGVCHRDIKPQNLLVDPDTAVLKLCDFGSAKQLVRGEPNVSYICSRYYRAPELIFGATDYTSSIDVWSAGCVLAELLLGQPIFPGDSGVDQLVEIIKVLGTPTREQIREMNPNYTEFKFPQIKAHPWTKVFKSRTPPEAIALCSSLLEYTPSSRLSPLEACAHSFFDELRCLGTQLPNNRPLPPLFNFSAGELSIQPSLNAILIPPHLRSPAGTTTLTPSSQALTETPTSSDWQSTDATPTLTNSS

[9] = target: Vascular endothelial growth factor receptor 1 (Homo sapiens) (UniProt P17948); test: Inhibition of recombinant FLT1 (unknown origin) at 10 uM by DSF assay relative to staurosporine; how it was run: as §1
[10] = target: T3, Bone morphogenetic protein receptor type-2; test: Inhibition of BMPR2 (174 to end residues) (unknown origin) using MBP as substrate incubated for 60 mins in presence of ATP by ADP Glo assay
How it was run: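 Enzymatic inhibition of the BMPR2 kinase was read out by ADP-Glo detection of ADP formed, and IC50 values were derived from concentration–response data.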

[11] = target: MAP/microtubule affinity-regulating kinase 3 (Homo sapiens) (UniProt P27448); test: Binding affinity to recombinant MARK3 (unknown origin) assessed as change in melting temperature at 10 uM by DSF assay; how it was run: as §1
MAP/microtubule affinity-regulating kinase 3 (Homo sapiens), sequence (P27448 whole entry, looked up): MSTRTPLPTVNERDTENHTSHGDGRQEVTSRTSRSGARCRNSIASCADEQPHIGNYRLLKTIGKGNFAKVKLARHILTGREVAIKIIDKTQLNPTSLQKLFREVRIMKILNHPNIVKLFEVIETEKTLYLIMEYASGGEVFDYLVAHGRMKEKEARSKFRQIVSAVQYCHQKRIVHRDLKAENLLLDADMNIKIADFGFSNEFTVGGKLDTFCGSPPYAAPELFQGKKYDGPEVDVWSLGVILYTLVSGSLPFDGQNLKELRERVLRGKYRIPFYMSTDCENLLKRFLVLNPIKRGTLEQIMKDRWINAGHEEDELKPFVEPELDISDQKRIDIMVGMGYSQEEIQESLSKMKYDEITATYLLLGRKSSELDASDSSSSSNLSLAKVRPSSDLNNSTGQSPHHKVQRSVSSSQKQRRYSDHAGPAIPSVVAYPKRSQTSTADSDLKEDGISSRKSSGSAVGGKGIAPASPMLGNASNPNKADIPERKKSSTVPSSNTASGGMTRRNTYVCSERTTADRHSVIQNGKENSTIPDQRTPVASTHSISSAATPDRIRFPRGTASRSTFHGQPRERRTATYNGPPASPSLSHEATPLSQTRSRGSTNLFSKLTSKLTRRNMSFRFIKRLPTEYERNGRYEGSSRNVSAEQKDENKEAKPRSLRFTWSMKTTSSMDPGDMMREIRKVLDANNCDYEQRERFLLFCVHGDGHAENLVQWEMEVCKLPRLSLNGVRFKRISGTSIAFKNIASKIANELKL

Compound `O=C1NCCc2ccc(cc2)Nc2nccc(n2)Nc2cc1[nH]n2` has an inhibition [1] of 22%, a ΔTm [2] of 3.2 °C and a ΔTm [3] of 8.4 °C. The inhibition [4] was 44%, the ΔTm [5] was 3.8 °C and the Kd [6] was 83.5 nM. For the same compound, the ΔTm [7] was 4.2 °C, the Activity [8] was 16% and the inhibition [9] was 36%. It also gave an IC50 [10] of 506 nM and a ΔTm [11] of 3.9 °C.
